Among the data in BindingDB's records for doi:10.1021/jm00350a002 (1982) are IC50 values, retold here.

In this assay the target is T1, Cytochrome P450 2B1 (Rattus norvegicus, UniProt P00176).
T1 sequence (P00176 whole entry): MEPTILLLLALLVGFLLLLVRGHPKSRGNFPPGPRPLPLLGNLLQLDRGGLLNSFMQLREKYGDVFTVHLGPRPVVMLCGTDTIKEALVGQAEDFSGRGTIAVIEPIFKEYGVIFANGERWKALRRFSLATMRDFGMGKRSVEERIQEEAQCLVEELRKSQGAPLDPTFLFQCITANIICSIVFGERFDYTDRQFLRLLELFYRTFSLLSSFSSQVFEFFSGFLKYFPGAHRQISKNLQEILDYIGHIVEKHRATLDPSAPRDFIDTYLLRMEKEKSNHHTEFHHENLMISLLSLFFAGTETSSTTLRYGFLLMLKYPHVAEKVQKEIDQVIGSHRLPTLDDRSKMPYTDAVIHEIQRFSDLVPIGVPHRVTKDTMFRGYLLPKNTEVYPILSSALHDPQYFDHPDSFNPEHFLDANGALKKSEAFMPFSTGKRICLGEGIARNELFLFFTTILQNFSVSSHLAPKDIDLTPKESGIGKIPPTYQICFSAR
Nature of the assay: Inhibitory potency to aminopyrine N-demethylase activity (P450) in hepatic microsomes from phenobarbitone-induced rats. The gist of the method: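 Microsomes (105000g pellet) from livers of male Wistar rats (100–150 g) given phenobarbitone ip on consecutive days. A 3.0 mL mix in 0.1 M K phosphate, pH 7.4, held aminopyrine 1.61 μmol, NADPH-generating system, semicarbazide and 5.6 mg protein, run 15 min. Formaldehyde was read by Nash/Hantzsch. Inhibitor went in DMSO or 0.07 M HCl, with solvent in controls. I50 came from seven concentrations.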
In turn, `Cc1nc2ccc([N+](=O)[O-])cc2[nH]1` displayed an IC50 of 219 µM. The same measure for `OC(c1ccccc1)c1nc2ccccc2[nH]1` (stereo not drawn): 158 µM; for `NCc1nc2ccccc2[nH]1`: 457 µM; for `O=[N+]([O-])c1cc(Cl)cc2[nH]cnc12`: 129 µM. The value for `CC(=O)Nc1ccc2nc(C)[nH]c2c1` was 1260 µM.

Molecule `O=[N+]([O-])c1ccc2[nH]cnc2c1` [5-Nitro-1H-benzoimidazole] registered an IC50 of 309 µM. The same measure for `CC(C)(C)c1nc2ccccc2[nH]1`: 302 µM; for `CCCCC(=O)Nc1ccc2nc(C)[nH]c2c1`: 417 µM; for `c1ccc2[nH]c(C3CC3)nc2c1`: 251 µM.

`Fc1ccc2[nH]cnc2c1`: the IC50 is 437 µM. Consider `Cc1nc2cc(NC(=O)c3ccccc3)ccc2[nH]1`, for which the IC50 was 302 µM. The same measure for `FC(F)(F)c1nc2ccccc2[nH]1`: 257 µM. The value for `Cc1ccc2[nH]cnc2c1` [5-methyl-1H-benzimidazole] was 575 µM; that for `CC(=O)Nc1cc(Cl)cc2[nH]c(C)nc12` was 309 µM; that for `Cc1ccc2nc(C)[nH]c2c1` was 479 µM.

Consider `Cc1nc2c(C)c(C)ccc2[nH]1`, for which the IC50 came to 251 µM.

The molecule `CCCCCc1nc2cc(NC(C)=O)ccc2[nH]1` registered an IC50 of 158 µM. The value for `CC(C)c1nc2ccccc2[nH]1` was 537 µM.

The molecule `Clc1ccc2[nH]cnc2c1` yielded an IC50 of 158 µM. `ClCc1nc2ccccc2[nH]1`: the IC50 stood at 141 µM. The value for `Cc1cccc2[nH]cnc12` was 525 µM; that for `CCCc1nc2cc(C)c(C)cc2[nH]1` was 110 µM; that for `CCCCc1nc2ccccc2[nH]1` was 120 µM. The same measure for `Cc1nc2cc(Cl)ccc2[nH]1`: 151 µM; for `CC(C)Cc1nc2ccccc2[nH]1`: 158 µM. The value for `O=[N+]([O-])c1cccc2[nH]cnc12` was 468 µM. For `c1cncc(-c2nc3ccccc3[nH]2)c1`, the IC50 was 200 µM.

Turning to `CCc1nc2ccc(C)cc2[nH]1`, half-maximal inhibition (IC50) required 269 µM.
